Legend:
[1] = Toxicity in Swiss Webster mouse assessed as stimulation of ambulatory activity by measuring total distance travelled at 1 to 30 mg/kg, ip measured every 5 mins for 2 hrs; assay type: organism-based; details: in vivo, dose 1-30 mg/kg
[2] = biological target: Sigma non-opioid intracellular receptor 1 (Cavia porcellus, UniProt Q60492); test: Displacement of [3H](+)-pentazocine from sigma 1 receptor in guinea pig brain cortex membranes after 120 mins by scintillation counting analysis; assay type: cell membranes, Membrane
Sequence of Sigma non-opioid intracellular receptor 1 (Q60492 whole entry): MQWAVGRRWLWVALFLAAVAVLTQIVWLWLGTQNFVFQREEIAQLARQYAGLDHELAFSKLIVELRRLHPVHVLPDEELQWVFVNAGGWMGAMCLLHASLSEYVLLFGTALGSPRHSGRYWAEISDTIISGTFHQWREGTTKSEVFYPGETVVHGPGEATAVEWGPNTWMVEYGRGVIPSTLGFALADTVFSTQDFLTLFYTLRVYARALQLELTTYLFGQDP
Procedure, shortened: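 Male guinea pig cortex membranes in 10 mM Tris-HCl/0.32 M sucrose pH 7.4, 5.0 mg/well original wet weight; [3H](+)-pentazocine 3 nM final; inhibitor serial dilutions in 30% DMSO vehicle, triplicate; 120 min at RT; nonspecific with 10 μM PRE084 or (+)-pentazocine.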

[3] = biological target: Sodium-dependent serotonin transporter (Rattus norvegicus, UniProt P31652); test: Displacement of [3H]citalopram from SERT in Sprague-Dawley rat midbrain membranes incubated for 60 mins by microbeta scintillation counting method; assay type: cell membranes, Membrane
Sequence of Sodium-dependent serotonin transporter (P31652 whole entry): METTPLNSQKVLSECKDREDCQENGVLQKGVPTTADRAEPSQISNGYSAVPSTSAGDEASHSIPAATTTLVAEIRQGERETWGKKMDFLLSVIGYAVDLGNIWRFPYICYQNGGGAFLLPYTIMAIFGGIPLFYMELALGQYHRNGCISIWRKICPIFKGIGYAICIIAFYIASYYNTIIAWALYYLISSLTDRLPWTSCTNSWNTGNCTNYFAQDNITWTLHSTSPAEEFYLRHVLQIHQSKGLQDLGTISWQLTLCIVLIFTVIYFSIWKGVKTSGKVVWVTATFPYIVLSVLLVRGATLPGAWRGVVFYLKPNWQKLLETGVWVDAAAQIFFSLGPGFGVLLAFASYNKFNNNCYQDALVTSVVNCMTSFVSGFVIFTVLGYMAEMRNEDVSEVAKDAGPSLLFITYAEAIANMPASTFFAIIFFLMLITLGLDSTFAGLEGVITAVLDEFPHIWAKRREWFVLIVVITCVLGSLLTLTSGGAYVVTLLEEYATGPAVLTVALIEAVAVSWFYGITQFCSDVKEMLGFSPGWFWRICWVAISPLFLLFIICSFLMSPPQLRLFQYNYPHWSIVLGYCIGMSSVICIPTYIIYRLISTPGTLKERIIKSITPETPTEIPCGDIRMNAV

[4] = biological target: Sodium-dependent dopamine transporter (Rattus norvegicus, UniProt P23977); test: Displacement of [3H]WIN35428 from DAT in Sprague-Dawley rat striatal membranes incubated for 120 mins by microbeta scintillation counting method; assay type: cell membranes, Striatum, Membrane
Sequence of Sodium-dependent dopamine transporter (P23977 whole entry): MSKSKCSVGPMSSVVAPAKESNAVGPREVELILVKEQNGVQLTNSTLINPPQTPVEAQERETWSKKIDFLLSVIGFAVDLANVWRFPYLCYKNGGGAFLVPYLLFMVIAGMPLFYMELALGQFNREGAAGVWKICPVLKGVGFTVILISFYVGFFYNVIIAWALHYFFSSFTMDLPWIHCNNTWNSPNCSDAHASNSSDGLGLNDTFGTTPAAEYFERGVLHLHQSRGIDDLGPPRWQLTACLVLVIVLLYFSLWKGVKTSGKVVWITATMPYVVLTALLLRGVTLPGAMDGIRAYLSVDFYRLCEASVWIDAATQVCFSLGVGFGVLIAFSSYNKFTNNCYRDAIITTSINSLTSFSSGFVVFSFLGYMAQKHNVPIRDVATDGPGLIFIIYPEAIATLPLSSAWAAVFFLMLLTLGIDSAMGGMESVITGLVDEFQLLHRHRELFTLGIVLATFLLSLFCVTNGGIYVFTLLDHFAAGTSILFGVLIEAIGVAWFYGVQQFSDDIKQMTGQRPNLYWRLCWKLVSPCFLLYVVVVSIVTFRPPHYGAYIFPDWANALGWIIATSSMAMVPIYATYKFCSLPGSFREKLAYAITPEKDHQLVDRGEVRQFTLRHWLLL

D(3) dopamine receptor = D(3) dopamine receptor (Homo sapiens, UniProt P35462); test: Displacement of [3H]-N-methylspiperone from human D3 receptor expressed in HEK293 cell membranes measured after 60 mins by microbeta scintillation counting method; design: species or system Membrane
Sequence of D(3) dopamine receptor (P35462 whole entry): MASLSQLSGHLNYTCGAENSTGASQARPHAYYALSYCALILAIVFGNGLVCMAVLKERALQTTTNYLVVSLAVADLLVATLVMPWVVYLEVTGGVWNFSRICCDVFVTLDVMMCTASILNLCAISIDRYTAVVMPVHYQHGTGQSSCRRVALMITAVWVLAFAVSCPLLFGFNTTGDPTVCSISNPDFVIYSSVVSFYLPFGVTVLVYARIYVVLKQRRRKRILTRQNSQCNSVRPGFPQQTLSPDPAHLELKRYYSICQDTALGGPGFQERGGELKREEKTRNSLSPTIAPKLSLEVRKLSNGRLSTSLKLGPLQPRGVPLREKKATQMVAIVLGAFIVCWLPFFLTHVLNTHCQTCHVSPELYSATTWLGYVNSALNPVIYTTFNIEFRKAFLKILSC
Procedure, shortened: (§1)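 Membranes from HEK293 cells stably expressing human D2LR, D3R or D4.4R; 20 μg/well protein (D2LR, D3R) or 30 μg/well (D4.4R); [3H]-N-methylspiperone 0.4 nM final; half-log dilutions in 30% DMSO, triplicate; 60 min RT; nonspecific 10 μM (+)-butaclamol.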

[5] = Metabolic stability in rat liver microsomes assessed as compound remaining at 10 uM in presence of NADPH regenerating system by LC-MS/MS analysis; assay type: ADME, Microsome
[6] = Metabolic stability in mouse liver microsomes assessed as compound remaining at 10 uM incubated for 60 mins in presence of NADPH regenerating system by LC-MS/MS analysis; assay type: ADME, Microsome; details: 1 h
[7] = Metabolic stability in rat liver microsomes assessed as compound remaining at 10 uM incubated for 60 mins in presence of NADPH regenerating system by LC-MS/MS analysis; assay type: ADME, Microsome; details: 1 h
[8] = Displacement of [3H]-Nisoxetine from NET in Sprague-Dawley rat frontal cortex membrane after 180 mins by microbeta scintillation counting method; assay type: cell membranes
D(2) dopamine receptor = D(2) dopamine receptor (Homo sapiens, UniProt P14416); test: Displacement of [3H]-N-methylspiperone from human D2L receptor expressed in HEK293 cell membranes measured after 60 mins by microbeta scintillation counting method; design: species or system Membrane; procedure, shortened: as §1
Sequence of D(2) dopamine receptor (P14416 whole entry): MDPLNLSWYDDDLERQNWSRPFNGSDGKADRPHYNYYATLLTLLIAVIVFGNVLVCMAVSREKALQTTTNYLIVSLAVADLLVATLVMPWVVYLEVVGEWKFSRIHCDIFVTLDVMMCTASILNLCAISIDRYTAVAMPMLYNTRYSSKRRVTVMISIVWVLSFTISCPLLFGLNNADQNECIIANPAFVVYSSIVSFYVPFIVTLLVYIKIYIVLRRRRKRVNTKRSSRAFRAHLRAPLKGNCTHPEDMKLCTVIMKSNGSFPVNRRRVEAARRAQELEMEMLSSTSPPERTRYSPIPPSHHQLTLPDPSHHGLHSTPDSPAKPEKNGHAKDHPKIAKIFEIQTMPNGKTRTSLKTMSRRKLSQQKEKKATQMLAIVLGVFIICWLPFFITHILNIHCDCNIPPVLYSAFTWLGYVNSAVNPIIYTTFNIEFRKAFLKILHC

[9] = Toxicity in Swiss Webster mouse assessed as stimulation of ambulatory activity by measuring total distance travelled at 30 mg/kg, ip measured every 5 mins for 2 hrs; assay type: organism-based; details: in vivo
D(4) dopamine receptor = biological target: T1, D(4) dopamine receptor (Homo sapiens, UniProt P21917); test: Displacement of [3H]-N-methylspiperone from human D4.4 receptor expressed in HEK293 cell membranes measured after 60 mins by microbeta scintillation counting method; design: species or system Membrane; procedure, shortened: as §1
T1 sequence (P21917 whole entry): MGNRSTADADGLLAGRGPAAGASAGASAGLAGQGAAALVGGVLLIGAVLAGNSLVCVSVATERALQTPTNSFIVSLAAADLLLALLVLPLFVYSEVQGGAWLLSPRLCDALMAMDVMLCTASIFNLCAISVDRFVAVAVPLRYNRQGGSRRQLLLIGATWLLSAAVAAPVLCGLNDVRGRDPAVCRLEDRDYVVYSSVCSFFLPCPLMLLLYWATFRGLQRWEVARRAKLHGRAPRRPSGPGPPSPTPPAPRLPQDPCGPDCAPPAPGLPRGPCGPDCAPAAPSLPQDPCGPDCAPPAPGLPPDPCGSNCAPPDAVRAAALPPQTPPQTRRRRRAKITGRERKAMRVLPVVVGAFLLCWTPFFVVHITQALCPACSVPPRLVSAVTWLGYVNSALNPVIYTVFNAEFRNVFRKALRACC

[10] = Selectivity ratio of Ki for sigma 1 receptor in guinea pig brain cortex membranes to Ki for DAT in Sprague-Dawley rat striatum membranes; assay type: cell membranes
Rattus norvegicus = organism: Rattus norvegicus; test: Selectivity ratio of Ki for SERT in Sprague-Dawley rat midbrain membranes to Ki for DAT in Sprague-Dawley rat striatum membranes

## O=C(c1ccc(F)cc1F)N1CCC(NCCSC(c2ccc(F)cc2)c2ccc(F)cc2)CC1
[1]
  Activity: < 3000 cm
[2]
  Ki: 0.0206 µM
[3]
  Ki: 0.296 µM
[4]
  Ki: 0.03 µM
D(3) dopamine receptor
  Ki: 3.26 µM
[5]
  Stabilty: 100%
[6]
  Stabilty: 33%
[7]
  Stabilty: 85%
[8]
  Ki: 1.62 µM
D(2) dopamine receptor
  Ki: 7.44 µM

## COC(=O)[C@H]1[C@@H](OC(=O)c2ccccc2)C[C@@H]2CC[C@H]1N2C [COCAINE]
[9]
  Activity: 8000 cm

## [O-][S+](CCNC1CCN(Cc2ccc(F)cc2)CC1)C(c1ccc(F)cc1)c1ccc(F)cc1 (stereo unspecified)
[1]
  Activity: < 3000 cm
[2]
  Ki: 0.0265 µM
D(3) dopamine receptor
  Ki: 12.4 µM
D(4) dopamine receptor
  Ki: 76.8 µM
[10]
  Ratio Ki: 0.52
[5]
  Stabilty: 100%
[7]
  Stabilty: 95%
Rattus norvegicus
  Ratio Ki: 7.37
[8]
  Ki: 11.2 µM
D(2) dopamine receptor
  Ki: 12.4 µM
